Assay type in all cases: functional
In test [1] the target is T1, Transcriptional activator protein LuxR (Aliivibrio fischeri, UniProt P12746).
T1 sequence (P12746 whole entry): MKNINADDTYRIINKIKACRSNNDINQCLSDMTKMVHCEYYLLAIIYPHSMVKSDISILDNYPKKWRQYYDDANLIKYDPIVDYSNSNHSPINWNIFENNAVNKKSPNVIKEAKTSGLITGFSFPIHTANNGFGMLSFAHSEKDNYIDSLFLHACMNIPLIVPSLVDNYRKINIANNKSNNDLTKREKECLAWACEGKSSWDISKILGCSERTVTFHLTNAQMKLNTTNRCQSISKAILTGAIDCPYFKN
Put plainly: Antagonist activity at Vibrio fischeri LuxR assessed as inhibition of 3-oxo-C6-HSL-induced quorum sensing activation mediated bioluminescence. The method, boiled down: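 Bioluminescence induced with 200 nM 3-oxo-C6-HSL, with test compounds added. IC50 is the concentration that halves the induced light intensity. Values are means of three experiments with standard deviation.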

For test [2], the target named is T2, Transcriptional activator protein LuxR (Aliivibrio fischeri) (UniProt P12746).
T2 sequence (whole entry): T1 sequence (P12746 whole entry)
Kind of test: Agonist activity at Vibrio fischeri LuxR assessed as activation of quorum sensing activation mediated bioluminescence.

A further test has as its system Aliivibrio fischeri. Put plainly: Antimicrobial activity against Vibrio fischeri incubated overnight at 37 degC by disc diffusion assay. In outline:
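Disk diffusion susceptibility assay following CLSI guidelines, with a kanamycin control disk. Compounds were tested at 20 μM, 200 μM, 2 mM and 20 mM. Inhibition zones were measured after overnight incubation at 37 °C, and the MIC was taken from these tested levels.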
(In agar diffusion tests the substance spreads into inoculated agar from a disc or well.)

Activity calls are given as the source filed them. The calls are words filed in the database; no cut-off is given here.

As for `CCCCCCCCCCCCCCCCn1cc[n+](C(c2ccccc2)c2ccccc2)c1`, the IC50 in test [1] (read-out: IC50) came out at 7.3 µM. The result in test [2] was inactive.

In the case of `CCCCn1cc[n+](C(c2ccccc2)c2ccccc2)c1.[Br-]`, the IC50 result in test [1] was “Not Active”. Also, in test [2], the outcome was inactive.

With `CCCCCCCCCCn1cc[n+](C2CCCC2)c1`, in test [1] (read-out: IC50), the IC50 was 33 µM. Further, in test [2], the outcome was inactive.

On to `CCCCCCCCCCCCCCn1cc[n+](C2c3ccccc3-c3ccccc32)c1`, for which the IC50 in test [1] (read-out: IC50) is 2.7 µM. Further, the result in test [2] was inactive.

For the compound `CCCCCCn1cc[n+](C(c2ccc(Cl)cc2)c2ccc(Cl)cc2)c1`, the IC50 in test [1] (read-out: IC50) came out at 63 µM. Also, in test [2], the result was inactive.

Consider `CCCCCCCCCCCCn1cc[n+](C(c2ccc(Cl)cc2Cl)c2ccc(Cl)cc2Cl)c1`, for which, in test [1] (read-out: IC50), the IC50 was 6.5 µM. Besides, the outcome in test [2] was inactive.

Turning to `CCCCCCCCn1cc[n+](C(c2ccccc2)c2ccccc2)c1`, the IC50 in test [1] (read-out: IC50) came to 76 µM. Also, in test [2], the result was inactive.

Consider `CCCCCCCCn1cc[n+](C2CCCC2)c1`, for which the IC50 in test [1] (read-out: IC50) was found to be 68 µM. The outcome in test [2] was inactive.

Consider `CCCCCCCCn1cc[n+](C(c2ccc(Cl)cc2Cl)c2ccc(Cl)cc2Cl)c1`, for which the IC50 in test [1] (read-out: IC50) is 8.9 µM. Moreover, the outcome in test [2] was inactive.

As to `CCCCCCCCCCCCCCCCn1cc[n+](C2c3ccccc3-c3ccccc32)c1`, in test [1] (read-out: IC50), the IC50 stood at 14.7 µM. The result in test [2] was inactive.

Regarding `CCCCCCCCCCn1cc[n+](C(c2ccc(Cl)cc2)c2ccc(Cl)cc2)c1`, the IC50 in test [1] (read-out: IC50) turned out to be 5.8 µM. Also, the outcome in test [2] was inactive.

For `CCCCCCCCCCCCCCn1cc[n+](C(c2ccc(Cl)cc2)c2ccc(Cl)cc2)c1`, the IC50 in test [1] (read-out: IC50) turned out to be 75 µM. In test [2], the outcome was inactive.

Turning to `CCCCCCCCCCCCn1cc[n+](C2CCCC2)c1`, the IC50 in test [1] (read-out: IC50) was 11 µM. The result in test [2] was inactive.

Regarding `CCCCCCCCCCCCCCn1cc[n+](C(c2ccccc2)c2ccccc2)c1`, in test [1] (read-out: IC50), the IC50 was found to be 5.2 µM. For the same compound, in test [2], the outcome was inactive.

Regarding `CCCCCCCCCCn1cc[n+](C(c2ccc(Cl)cc2Cl)c2ccc(Cl)cc2Cl)c1`, in test [1] (read-out: IC50), the IC50 was found to be 4.9 µM. Besides, the result in test [2] was inactive.

On to `CCCCCCCCCCn1cc[n+](C2c3ccccc3-c3ccccc32)c1`, for which, in test [1] (read-out: IC50), the IC50 turned out to be 4 µM. In addition, the outcome in test [2] was inactive.

As for `CCCCCCCCCCn1cc[n+](C(c2ccccc2)c2ccccc2)c1`, the IC50 in test [1] (read-out: IC50) amounted to 18 µM. Further, the result in test [2] was inactive.

On to `CCCCCCn1cc[n+](C(c2ccc(Cl)cc2Cl)c2ccc(Cl)cc2Cl)c1`, for which the IC50 in test [1] (read-out: IC50) was determined as 52 µM. Moreover, the outcome in test [2] was inactive.

Take `CCCCCCCCCCCCn1cc[n+](C2c3ccccc3-c3ccccc32)c1`: the IC50 in test [1] (read-out: IC50) is 1.4 µM. The same compound gave an MIC with Aliivibrio fischeri of 200 µM. Also, the outcome in test [2] was inactive.

On to `CCCCCCCCCCCCCCn1cc[n+](C2CCCC2)c1`, for which the IC50 in test [1] (read-out: IC50) was found to be 3.4 µM. Also, the minimum inhibitory concentration (MIC) in the test on Aliivibrio fischeri amounted to 200 µM. Further, the outcome in test [2] was inactive.

Take `CCCCCCn1cc[n+](C(c2ccccc2)c2ccccc2)c1`: the IC50 in test [1] (read-out: IC50) was 153 µM. Besides, the result in test [2] was inactive.

On to `CCCCCCCCCCCCCCCCn1cc[n+](C2CCCC2)c1`, for which the IC50 in test [1] (read-out: IC50) came out at 5.3 µM. The result in test [2] was inactive.

In the case of `CCCCCCCCn1cc[n+](C2c3ccccc3-c3ccccc32)c1`, in test [1] (read-out: IC50), the concentration for half-maximal inhibition (IC50) was found to be 35 µM. Further, the result in test [2] was inactive.

Consider `CCCCCCCCCCCCCCCCCCn1cc[n+](C(c2ccc(Cl)cc2)c2ccc(Cl)cc2)c1.[Br-]`, for which the concentration for half-maximal inhibition (IC50) result in test [1] was “Not Active”. Moreover, the outcome in test [2] was inactive.

Turning to `CCCCCCCCn1cc[n+](C(c2ccc(Cl)cc2)c2ccc(Cl)cc2)c1`, the IC50 in test [1] (read-out: IC50) amounted to 9.8 µM. Further, the outcome in test [2] was inactive.

Regarding `CCCCCCCCCCCCCCCCCCn1cc[n+](C(c2ccc(Cl)cc2Cl)c2ccc(Cl)cc2Cl)c1.[Br-]`, the IC50 entry in test [1] is on record as “Not Active”. The result in test [2] was inactive.

As for `CCCCCCCCCCCCn1cc[n+](C(c2ccccc2)c2ccccc2)c1`, the IC50 in test [1] (read-out: IC50) was 6.1 µM. In the test on Aliivibrio fischeri, this compound yielded an MIC of 200 µM. For the same compound, the result in test [2] was inactive.

For `CCCCCCCCCCCCCCn1cc[n+](C(c2ccc(Cl)cc2Cl)c2ccc(Cl)cc2Cl)c1.[Br-]`, in test [1], the IC50 entry was “Not Active”. Besides, the result in test [2] was inactive.

In the case of `CCCCCCCCCCCCCCCCCCn1cc[n+](C2CCCC2)c1`, the half-maximal inhibitory concentration (IC50) in test [1] (read-out: IC50) turned out to be 86 µM. Moreover, in test [2], the outcome was inactive.

Take `CCCCCCCCCCCCn1cc[n+](C(c2ccc(Cl)cc2)c2ccc(Cl)cc2)c1`: in test [1] (read-out: IC50), the IC50 stood at 6.2 µM. Moreover, in test [2], the outcome was inactive.

As a reminder, the IC50 is the concentration that inhibits the measured activity by half. Usually MIC stands for the lowest concentration that inhibits growth of the organism.

(Values after ChEMBL document CHEMBL1811828, “LuxR dependent quorum sensing inhibition by N,N'-disubstituted imidazolium salts” (Bioorg Med Chem, 2011).)
